We go through four molecules from ChEMBL document CHEMBL1155599, “Ancistrolikokines A-C: new 5,8'-coupled naphthylisoquinoline alkaloids from Ancistrocladus likoko” (J Nat Prod, 2000).

Molecules are shown by their SMILES. Converted amounts (≈) assume the structure as drawn.

Data set [1] relates to Plasmodium falciparum. The experiment in a line: Antimalarial activity after 48 hrs against Plasmodium falciparum K1 infected human erythrocytes by [3H]hypoxanthine uptake. The data set is classed as functional, organism-based. The procedure, abridged:
(§1)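 Modified [3H]hypoxanthine incorporation assay; infected human red blood cells exposed to serial drug dilutions for 48 h at 37 °C under reduced O2/elevated CO2, then [3H]hypoxanthine added and incubated a further 24 h; harvested on glass fiber filters, scintillation counted. IC50 from sigmoidal inhibition curve; duplicates, repeated at least once. NF54 is drug-sensitive, K1 is chloroquine/pyrimethamine-resistant.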

Data set [2] is described as follows: Cytotoxicity against rat L6 cells after 72 hrs. It counts as cell-based. As to conditions: read-out: MIC.
Data set [3] concerns Plasmodium falciparum. The experiment in a line: Antimalarial activity after 48 hrs against Plasmodium falciparum NF54 infected human erythrocytes by [3H]hypoxanthine uptake. It counts as functional, organism-based. The procedure, abridged: as §1

For orientation: IC50 means the midpoint of a concentration-inhibition curve. The low end stands for greater potency in that assay, the high end for weaker potency in that assay. As to `COc1cc(O)c2c(c1-c1ccc(O)c3c(OC)cc(C)cc13)C[C@@H](C)N(C)[C@@H]2C` [ANCISTROLIKOKINE A], the IC50 is 0.14 µg/mL (≈ 0.344 µM) with Plasmodium falciparum [1] and 0.191 µg/mL (≈ 0.469 µM) in the data set on Plasmodium falciparum [3]. Moreover, in data set [2], the MCC at 72 h worked out at 90 µg/mL.
Regarding `COc1cc(O)c(-c2ccc(OC)c3c(O)cc(C)cc23)c2c1[C@H](C)N[C@H](C)C2` [ANCISTROLIKOKINE B], the IC50 turned out to be 0.208 µg/mL (≈ 0.529 µM) in the data set with Plasmodium falciparum [1] and 0.538 µg/mL (≈ 1.37 µM) in the data set on Plasmodium falciparum [3]. Also, the MCC at 72 h in data set [2] amounted to 30 µg/mL.
Regarding `COc1cc(O)c(-c2ccc(OC)c3c(O)cc(C)cc23)c2c1[C@@H](C)N(C)[C@H](C)C2` [ANCISTROLIKOKINE C], the figures for the concentration for half-maximal inhibition (IC50) in the data set on Plasmodium falciparum [1] and in the data set on Plasmodium falciparum [3] were 0.924 µg/mL (≈ 2.27 µM) and 6.23 µg/mL (≈ 15.3 µM), respectively.
Consider `COc1cc(C)cc2c(-c3c(O)cc(O)c4c3C[C@@H](C)N[C@@H]4C)ccc(O)c12` [KORUPENSAMINE A], for which the IC50 in the data set on Plasmodium falciparum [1] stood at 0.072 µg/mL (≈ 0.19 µM); with Plasmodium falciparum [3], 0.024 µg/mL (≈ 0.0632 µM). For the same molecule, in data set [2], the MCC at 72 h stood at 100 µg/mL.
